Each structure is given as a SMILES string. The source made the active and inactive calls. No cut-off for these calls is given here.

The subject of series [1] is HCT-116. Put plainly: Induction of apoptosis in human HCT116 cells assessed as PARP cleavage at 20 uM after 72 hrs by immunoblotting. The format is functional, cell-based. Summed up: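 HCT116 cells were treated with 20 μM compound for 72 h and lysed in ice-cold buffer with PMSF and protease inhibitors. Protein in the cleared supernatant was measured by BCA, and PARP cleavage was detected by western blot with actin as reference.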

The species named for series [2] is Danio rerio. Put plainly: Teratogenic effect in zebrafish assessed as abnormal development of yolk sac at 160 uM after 72 hrs by microscopy. The format is toxicity, organism-based. The note with it: in vivo. Summed up:
(§1)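 Fertilized eggs were exposed from the eight-cell stage, 8 per well, at 31 °C for 72 h. Development, malformations and survival were then recorded by microscopy.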

In series [3] the test system is Cancer cell lines. Put plainly: Antitumor activity against human HCT116 cells xenografted in 48 hpf zebrafish embryo assessed as inhibition of cancer cell proliferation at 80 uM treated for 4 days. The series is classed as functional, cell-based. The essentials:
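HCT116 cells labelled with 2 μg/mL DiI were injected into the yolk sac of 48 hpf embryos. Embryos were held singly in E3 without methylene blue with compound (80 μM), 10 μM API-H7 as positive control or DMSO, at 31 °C for 96 h, 8 per group. Larvae were dissociated with collagenase/dispase for 2 h at 37 °C, fixed in paraformaldehyde, and fluorescent cells counted by microscopy. Two independent assays.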

Series [4] is filed under the species Danio rerio. Put plainly: Teratogenic effect in zebrafish assessed as abnormal head at 160 uM after 72 hrs by microscopy. Conditions: in vivo. The format is organism-based. The essentials: as §1
Series [5] is filed under the species Danio rerio. The series is described as follows: Teratogenic effect in zebrafish assessed as slow heartbeat at 160 uM after 72 hrs by microscopy. The format is organism-based. Conditions: in vivo. The essentials:
as §1

Series [6] has as its system HCT-116. The series is described as follows: Cytotoxicity against human HCT116 cells at 1.25 to 20 uM after 96 hrs by MTT assay. The format is functional, cell-based. Summed up: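 HCT116 cells in DMEM with 10% FBS, seeded at 4 × 10^3 per well and left overnight at 37 °C. Treated in 1% FBS–DMEM for 96 h, then MTT for 3 h. Formazan dissolved in DMSO, absorbance read at 570 nm. DMSO vehicle control. Two independent assays, mean ± SD.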

For series [7], the species on record is Danio rerio. The series is described as follows: Teratogenic effect in zebrafish assessed as skeletal deformities at 160 uM after 72 hrs by microscopy. The series is classed as organism-based. Conditions: in vivo. Summed up: as §1
Series [8] concerns Danio rerio. Put plainly: Teratogenic effect in zebrafish assessed as heart sac edema at 160 uM after 72 hrs by microscopy. The series is classed as organism-based. Conditions: in vivo. The essentials:
as §1

For series [9], the species on record is Danio rerio. The series is described as follows: Teratogenic effect in zebrafish assessed as developmental toxicity at 40 to 80 uM after 72 hrs by microscopy. The series is classed as organism-based. The note with it: in vivo. Summed up:
as §1

The species named for series [10] is Danio rerio. The series is described as follows: Teratogenic effect in zebrafish assessed as delayed hatching at 160 uM after 72 hrs by microscopy. The note with it: in vivo. The format is organism-based. The essentials:
as §1

For series [11], the species on record is Danio rerio. The series is described as follows: Teratogenic effect in zebrafish assessed as abnormal heart at 160 uM after 72 hrs by microscopy. The format is organism-based. The note with it: in vivo. Summed up:
as §1

Series [12] concerns beta-glucosidase. Put plainly: (§2) Drug metabolism assessed as zebrafish intestinal beta-glucosidase-mediated deglycosylation of compound at 80 uM after 2.5 hrs by resorufin-beta-D-glucopyranoside-based fluorescence assay. The format is ADME, Danio rerio. The note with it: zebrafish intestinal beta-glucosidase, probe resorufin-beta-D-glucopyranoside, read-out: Drug metabolism. Summed up:
(§3)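 Larvae at 7 dpf (24 per well) were incubated in E3 without methylene blue with Res-β-Glc probe at 400 μM, with or without 80 μM compound, for 2.5 h at 31 °C, then washed. Larvae showing reduced fluorescence against probe-alone larvae were counted by microscopy (n = 3, SD). Lysates were also read at ex 570/em 610 nm.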

Series [13] can be described thus: Drug metabolism assessed as zebrafish intestinal beta-glucosidase-mediated formation of quercetin at 80 uM after 2.5 hrs by resorufin-beta-D-glucopyranoside-based fluorescence assay. The series is classed as ADME, Danio rerio. The essentials: as §3
Series [14] concerns Cancer cell lines. Put plainly: Antitumor activity against human HCT116 cells xenografted in 48 hpf zebrafish embryo assessed as inhibition of cancer cell proliferation compound treated for 4 days. The format is functional, cell-based.
A short description of series [15]: Drug metabolism assessed as zebrafish intestinal beta-glucosidase-mediated formation of quercetin after 2.5 hrs by resorufin-beta-D-glucopyranoside-based fluorescence assay. The format is ADME, Danio rerio. Summed up:
as §3

The nature of series [16]: as §2. The series is classed as ADME, Danio rerio. Conditions: 2.5 h, 80 µM. The essentials: as §3

With `O=c1c(O)c(-c2ccc(O[C@@H]3O[C@H](CO)[C@@H](O)[C@H](O)[C@H]3O)c(O)c2)oc2cc(O)cc(O)c12` [SPIRAEOSIDE], the outcome in [1] and in [6] was Active. Besides, the Activity is on record as 31.25% in series [2]; 31.25% in series [4]; 31.25% in series [5]; 31.25% in series [7]; 31.25% in series [8]; “Non-toxic” in series [9]. Moreover, the Activity in series [10] and in [11] was 31.25% each time. Further, in series [3], the result was inactive. The metabolised at 2.5 h, 80 µM in [12] is 45%.
`O=c1c(O[C@@H]2O[C@H](CO)[C@@H](O)[C@H](O)[C@H]2O)c(-c2ccc(O)c(O)c2)oc2cc(O)cc(O)c12` [ISOQUERCETIN]: the result in series [1], in series [3] and in series [6] was Active. Besides, the Activity result was “Non-toxic” in series [2]; “Non-toxic” in series [4]; “Non-toxic” in series [5]; “Dose-dependent effect” in series [14]; “Non-toxic” in [7]; “Non-toxic” in series [8]. Besides, the Activity result in [9], in [10] and in [11] was “Non-toxic” each time. For the same molecule, the Drug metabolism result is reported as “metabolite_detected” in series [13] and “Dose-dependent effect” in series [15]. In series [12], the metabolised at 2.5 h, 80 µM was found to be 57%.
For the molecule `C[C@@H]1O[C@@H](Oc2c(-c3ccc(O)c(O)c3)oc3cc(O)cc(O)c3c2=O)[C@H](O)[C@H](O)[C@H]1O`, in series [3], the result was inactive. For the same molecule, in series [6], the outcome was Active.
The corresponding values for `O=c1c(O[C@@H]2O[C@H](CO)[C@H](O)[C@H](O)[C@H]2O)c(-c2ccc(O)c(O)c2)oc2cc(O)cc(O)c12` are “inactive” and “Active”.
For the molecule `O=c1c(O)c(-c2ccc(O)c(O)c2)oc2cc(O)cc(O)c12` [QUERCETIN], the result in [1], in series [3] and in series [6] was Active. Besides, the Activity entry in series [2], in series [4], in [5], in series [7], in [8] and in series [9] was “Non-toxic” in each case. Besides, the Activity result in series [10] and in series [11] was “Non-toxic” throughout. The Drug metabolism result in series [16] is reported as “metabolite_notdetected”.

The record behind these values is ChEMBL document CHEMBL3351339, “Delineation of the role of glycosylation in the cytotoxic properties of quercetin using novel assays in living vertebrates” (J Nat Prod, 2014).
